Data reported in ChEMBL document CHEMBL4406895, “Discovery of amide-bridged pyrrolo[2,3-d]pyrimidines as tumor targeted classical antifolates with selective uptake by folate receptor α and inhibition of de novo purine nucleotide biosynthesis” (Bioorg Med Chem, 2019).
Active and inactive are the calls of the source. The calls are words filed in the database; no cut-off is given here.

What was measured:
[1] = Antiproliferative activity in Chinese hamster R2 cells deficient in RFC, PCFT, and FRalpha assessed as reduction in cell growth after 96 hrs by Cell-Titer Blue assay; format: cell-based; details: Cricetulus griseus, R2, 96 h
Method in brief: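 CHO sublines were transfected lines kept with 1 mg/ml G418 (R2 is the transporter-null parent). Cells were exposed to 0–1000 nM drug for 96 h at 37 °C, 5% CO2, in folate-free RPMI with 10% dFBS and 25 nM leucovorin. CellTiter-Blue fluorescence read at ex 560/em 590 nm. IC50 is 50% loss of growth from dose–response curves, mean ± SE of 3–10 experiments.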

[2] = Binding affinity to human FRalpha/RFC/PCFT expressed in KB cells assessed as antiproliferative activity measured as reduction in cell growth after 96 hrs by Cell-Titer Blue assay; format: cell-based
Method in brief: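 RT16 cells were precultured 72 h in folate-free RPMI with 10% dFBS; KB cells were maintained in folate-free RPMI with 10% FBS. Drug at 0–1000 nM for 96 h at 37 °C, 5% CO2, with 2 nM leucovorin. Parallel wells had 200 nM folic acid to block FR uptake. CellTiter-Blue fluorescence (ex 560/em 590 nm). IC50 from dose–response, mean ± SE of 3–10 experiments.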

KB [3] = assay: Antiproliferative activity against human KB cells at 0.1 to 10000 nM after 96 hrs in presence of 60 uM adenosine by Cell-Titer blue assay; format: functional, cell-based
Method in brief: (§1)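 KB cells grown in folate-, nucleoside- and glycine-free RPMI 1640 with 10% dialyzed FBS, L-glutamine, antibiotics and 2 nM leucovorin across a drug concentration range. Protectants: thymidine 10 μM, glycine 130 μM, adenosine 60 μM or AICA 320 μM. Parallel incubations had no additions. Viable cells read by CellTiter-Blue fluorescence. At least triplicate experiments.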

KB [4] = assay: Antiproliferative activity against human KB cells at 0.1 to 10000 nM after 96 hrs in presence of 10 uM thymidine by Cell-Titer blue assay; format: functional, cell-based; method in brief: as §1
KB [5] = assay: Antiproliferative activity against human KB cells at 0.1 to 10000 nM after 96 hrs in presence of 130 uM glycine by Cell-Titer blue assay; format: functional, cell-based; method in brief: as §1
KB [6] = assay: Antiproliferative activity against human KB cells up to 1 uM after 96 hrs in presence of 320 uM AICA by Cell-Titer blue assay; format: functional, cell-based; method in brief: as §1
[7] = target: T1, Trifunctional purine biosynthetic protein adenosine-3 (Homo sapiens) (UniProt P22102); assay: Inhibition of GAFTase in human KB cells assessed as inhibition of [14C(U)glycine incorporation into [14C]formyl GAR preincubated for 30 mins followed by [14C](U)glycine addition and measured after 16 hrs; format: cell-based
T1 sequence (whole entry): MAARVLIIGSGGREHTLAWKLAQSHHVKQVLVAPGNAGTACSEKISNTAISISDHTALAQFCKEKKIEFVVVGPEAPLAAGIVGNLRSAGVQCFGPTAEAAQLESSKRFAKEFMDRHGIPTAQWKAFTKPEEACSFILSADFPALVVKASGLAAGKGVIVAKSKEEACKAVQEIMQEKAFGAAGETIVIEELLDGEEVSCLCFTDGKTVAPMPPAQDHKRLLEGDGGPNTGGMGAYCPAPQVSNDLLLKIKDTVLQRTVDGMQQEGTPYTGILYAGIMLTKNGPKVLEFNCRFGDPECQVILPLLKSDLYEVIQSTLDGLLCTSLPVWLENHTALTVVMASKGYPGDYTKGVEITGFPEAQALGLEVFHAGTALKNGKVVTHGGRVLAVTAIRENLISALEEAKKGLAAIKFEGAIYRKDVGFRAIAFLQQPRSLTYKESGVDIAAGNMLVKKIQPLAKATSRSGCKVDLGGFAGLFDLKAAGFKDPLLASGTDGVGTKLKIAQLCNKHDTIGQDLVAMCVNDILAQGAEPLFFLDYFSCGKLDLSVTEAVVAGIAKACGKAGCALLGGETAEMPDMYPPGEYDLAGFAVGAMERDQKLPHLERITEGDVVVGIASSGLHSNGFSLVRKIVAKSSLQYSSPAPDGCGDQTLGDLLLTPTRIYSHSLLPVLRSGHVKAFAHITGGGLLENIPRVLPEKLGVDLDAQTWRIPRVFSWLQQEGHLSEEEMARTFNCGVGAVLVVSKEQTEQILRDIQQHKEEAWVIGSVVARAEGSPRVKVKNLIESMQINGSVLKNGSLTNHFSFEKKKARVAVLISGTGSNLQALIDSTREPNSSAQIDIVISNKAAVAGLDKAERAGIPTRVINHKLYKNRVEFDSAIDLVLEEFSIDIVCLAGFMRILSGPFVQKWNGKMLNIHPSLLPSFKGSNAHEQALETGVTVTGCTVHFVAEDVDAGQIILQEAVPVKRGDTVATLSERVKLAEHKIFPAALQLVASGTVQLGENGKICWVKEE
Method in brief: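 KB cells adhered 24 h, then were washed and given drug (concentration range; DMSO controls) for 1 h in folate- and glutamine-depleted medium with 2 nM leucovorin. Azaserine 4 µM final was added for 30 min, then L-glutamine 2 mM and [14C(U)]glycine (0.1 mCi/L) for 16 h. TCA extracts yielded pmol [14C]formyl GAR/mg protein. IC50 relative to untreated controls, triplicates.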

## CN(Cc1cc2c(=O)[nH]c(N)nc2[nH]1)C(=O)c1csc(C(=O)N[C@@H](CCC(=O)O)C(=O)O)c1
[1]
  IC50: > 1 µM
[2]
  IC50: > 1 µM

## Nc1nc2[nH]c(CCCc3ccc(C(=O)N[C@@H](CCC(=O)O)C(=O)O)s3)cc2c(=O)[nH]1
KB [3]
  Activity: inactive
KB [4]
  Activity: Active
KB [5]
  Activity: Active
KB [6]
  Activity: inactive

## CN(Cc1cc2c(=O)[nH]c(N)nc2[nH]1)C(=O)c1ccc(C(=O)N[C@@H](CCC(=O)O)C(=O)O)cc1
[1]
  IC50: > 1 µM
[2]
  IC50: 0.0014 µM
KB [3]
  Activity: inactive
KB [4]
  Activity: Active
KB [5]
  Activity: Active
[7]
  inhibition: Active

## CN(Cc1cc2c(=O)[nH]c(N)nc2[nH]1)C(=O)c1ccc(C(=O)N[C@@H](CCC(=O)O)C(=O)O)s1
[1]
  IC50: > 1 µM
[2]
  IC50: 0.00423 µM
KB [3]
  Activity: inactive
KB [4]
  Activity: Active
KB [5]
  Activity: Active
[7]
  inhibition: Active

## CN(Cc1cc2c(=O)[nH]c(N)nc2[nH]1)C(=O)c1cc(C(=O)N[C@@H](CCC(=O)O)C(=O)O)cs1
[1]
  IC50: > 1 µM
[2]
  IC50: 0.0698 µM

## CN(Cc1cc2c(=O)[nH]c(N)nc2[nH]1)S(=O)(=O)c1ccc(C(=O)N[C@@H](CCC(=O)O)C(=O)O)cc1
[1]
  IC50: > 1 µM
[2]
  IC50: 0.669 µM

## CN(Cc1cc2c(=O)[nH]c(N)nc2[nH]1)C(=O)c1cccc(C(=O)N[C@@H](CCC(=O)O)C(=O)O)c1
[1]
  IC50: > 1 µM
[2]
  IC50: 0.00636 µM

## Nc1nc2[nH]c(CCCc3ccc(C(=O)N[C@@H](CCC(=O)O)C(=O)O)cc3)cc2c(=O)[nH]1
KB [3]
  Activity: inactive
KB [4]
  Activity: Active
KB [5]
  Activity: Active
KB [6]
  Activity: inactive
